{"data": "Measurements from different studies", "effect on": "cell growth or viability", "note": "Protocols differ between the studies behind these lines."}
{"SMILES": "COc1cc2c(cc1O)[C@@H](Cc1ccc(O)cc1)[N+](C)(C)CC2", "cell line": "Huh-7", "method": "MTT", "measurement": "CC50", "result": "> 318 µM"}
{"SMILES": "CC[C@@H](C)[C@H](N)C(=O)N1Cc2ccccc2C1", "cell line": "HEK-293T", "method": "ATP luminescence", "concentration": "60 µM", "measurement": "viability", "result": "73%"}
{"SMILES": "COc1ccc2c(c1)c1c(n2CO)CN2CCc3cc(OC)c(OCc4ccc(F)cc4)cc3C2C1 (stereo not drawn)", "cell line": "HepG2", "concentration": "10 µM", "time": "24 h", "measurement": "viability", "result": "104%"}
{"SMILES": "N[C@@H](CC(=O)N1CCN(C(c2ccc(F)cc2)c2ccc(F)cc2)CC1)C(=O)N1Cc2ccccc2C1", "cell line": "HEK-293T", "method": "ATP luminescence", "concentration": "60 µM", "measurement": "viability", "result": "41%"}
{"SMILES": "NC1CCC(CC2CCC(NC(=O)c3cc4[nH]ccc4cc3Cl)CC2)CC1 (stereo not drawn)", "cell line": "HEK-293T", "concentration": "100 µM", "time": "24 h", "measurement": "viability", "result": "< 50%"}
{"SMILES": "COc1cc2c(cc1OCc1ccccc1F)C1Cc3c(n(CO)c4ccccc34)CN1CC2 (stereo not drawn)", "cell line": "HepG2", "concentration": "20 µM", "time": "24 h", "measurement": "viability", "result": "83.6%"}
{"SMILES": "CCOP(=O)(OCC)[C@@H]1C[C@@H](n2cc(-c3ccc(F)cc3F)nn2)ON1C (racemic)", "cell line": "human T-lymphocyte", "time": "72 h", "measurement": "CC50", "result": "≥ 250 µM"}
{"SMILES": "CCCCCCn1c(-c2cccc(Cl)c2)n[nH]c1=S", "cell line": "HepG2", "method": "resazurin", "concentration": "100 µM", "time": "24 h", "measurement": "viability", "result": "75%"}
{"SMILES": "CCOP(=O)(OCC)[C@@H]1C[C@@H](n2cc(Cn3cc(C)c(=O)[nH]c3=O)nn2)ON1C (racemic)", "cell line": "human T-lymphocyte", "time": "72 h", "measurement": "CC50", "result": "> 250 µM"}
{"SMILES": "O=C(NCCc1c[nH]c2ccc(F)cc12)c1cc2[nH]ccc2cc1Cl", "cell line": "HEK-293T", "concentration": "100 µM", "time": "24 h", "measurement": "viability", "result": "< 50%"}
{"SMILES": "COc1ccc(CCN2CCC(Nc3nc4ccccc4n3Cc3ccc(F)cc3)CC2)cc1", "cell line": "HepG2", "method": "resazurin", "concentration": "50 µM", "time": "24 h", "measurement": "viability", "result": "20%"}
{"SMILES": "CCOP(=O)(OCC)[C@@H]1C[C@H](n2cc(Cn3ccc(=O)[nH]c3=O)nn2)ON1C (racemic)", "cell line": "human T-lymphocyte", "time": "72 h", "measurement": "CC50", "result": "> 250 µM"}
